Source: PubChem BioAssay
Fibroblast inh – blocks proliferation of human lung fibroblasts. viability, % at 10 µM. hit rate 1.1% among 85,000. AID 719. LL 47 human lung fibroblast viability, ATP luminescence; active compounds read low;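 active means viability at or below 50% in the single dose screen; inactive means viability above 50%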;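 further: compound exposure lasted 72 h before the ATP readout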
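Test system: LL 47 human lung fibroblasts; Quantity: 1,150 cells/well; Buffer or medium: IMEM plus 15% FBS; Dosing: tenfold compound dosing solution, DMSO at 0.1%; Timing: overnight cell rest, 72 h compound treatment at 37 °C; Detection: ATP-based CellTiter-Glo luminescent readout; Read-out basis: viability percentage against median untreated-cell control; Controls: cell-only wells, no compound.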
H69AR growth 86K – growth inhibitors of human H69AR lung tumor cells | H69AR lung tumor viability, ATP luminescence, 72 h; active compounds read low | viability, % at 10 µM | hit rate 6% among 85,000 | AID 598;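 active means viability at or below 40%; inactive means viability above 40%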;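 further: multidrug resistant small cell line overexpressing MRP-1 efflux transporter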
PTEN del growth – PTEN-deleted cell growth suppression | HCT116 PTEN-null viability, CellTiter-Glo, 60 h; active compounds read low | viability, % at 10 µM | hit rate 1.2% among 140,000;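 active means viability at or below a set limit, 4 SD under the median of all tested compounds, cut at about 3.7% in these data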;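 further: PTEN knockout HCT116 line with beta catenin targeted HCT116 as companion control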
HCT116 bCat-KO – beta-catenin-lacking colon tumor cell growth suppression; HCT116 beta-catenin knockout viability, CellTiter-Glo, 60 h; active compounds read low; viability, % at 10 µM; hit rate 1.5% among 140,000; AID 818;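 active means viability at or under a set limit, the compound median less 4 SD, cut at about 6% in these data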
HUVEC inhibit – human endothelial cell proliferation inhibition. HUVEC proliferation, CellTiter-Glo luminescence, 72 h; active compounds read low. viability, % at 10 µM (by protocol). hit rate 1.1% among 86,000;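 active means viability at or below 30%; inactive means viability above 30%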
Hits are given with their value; n = inactive; x = not tested or not shown. The sample as a whole holds a higher share of hits than the screen did.

SMILES	Fibroblast inh	H69AR growth 86K	PTEN del growth	HCT116 bCat-KO	HUVEC inhibit
COc1cc(Nc2nc3ccccc3n3nnnc23)cc(OC)c1OC	n	n	n	n	n
COc1cc(C(=O)Nc2cc(C)ccn2)cc(OC)c1OC	n	n	n	n	n
CN(CC(=O)Nc1ccc(Cl)cc1)c1ccc(S(=O)(=O)N2CCCCC2)cc1[N+](=O)[O-]	x	x	n	n	x
CC(C)(C)n1nnnc1C(c1cccs1)N1CCN(c2ccccc2)CC1 (stereo not drawn)	n	n	n	n	n
O=C(NNC1=C(C(=O)C(F)(F)F)CCC1)c1ccccc1O	n	29.7	n	n	6.8
CCNc1nc(NCC)n2c(SCC(=O)N(CC)C3CCCCC3)nnc2n1	x	x	n	n	x
O=C(Nc1cc(S(=O)(=O)Nc2ccc(Cl)cc2)ccc1N1CCCCC1)c1ccc(F)cc1Cl	x	x	n	n	x
CC1(C)CC(=O)C(C(C#Cc2ccccc2)C2=C(O)CC(C)(C)CC2=O)=C(O)C1	n	29	n	n	n
Cc1ccc(C(=O)C(C(=O)/C=C/c2ccccc2)=C2SCCCS2)cc1	32	2.3	3.5	2.9	23
Cc1c(C#N)c(N=CN(C)C)c(C(=O)c2ccc(Br)cc2)n1-c1ccccc1	n	n	n	n	n
O=C(CN1CCN(S(=O)(=O)c2ccc(Cl)cc2)CC1)Nc1ccc2c(c1)OCCO2	n	n	n	n	n
CCOC(=O)c1c(NC(=O)CSc2nnnn2-c2ccc3c(c2)OCCO3)sc(C)c1C	n	36	n	n	n
CC[C@H](C)[C@H](NC(=O)c1ccc(Cl)cc1)C(=O)OCC(=O)c1ccc2c(c1)NC(=O)CO2	21	2.6	n	n	5.4
CCSc1nnc(NC(=O)NC(C)(C(F)(F)F)C(F)(F)F)s1	x	x	n	n	x
Cc1ccccc1CS(=O)(=O)c1nnc([C@H](Cc2ccccc2)NC(=O)OC(C)(C)C)o1	5.5	1.2	2.8	3.5	n
CCc1ccc(OCC(=O)NC(NC(=S)Nc2ccccc2)C(Cl)(Cl)Cl)cc1 (stereo not drawn)	x	x	n	2.4	x
Cn1c(C(=O)N2CCN(c3ccc(Cl)cc3)CC2)cc2c(=O)[nH]c3ccccc3c21	n	34	n	n	n
COc1ccccc1NC(=O)c1ccc(NC(=O)CSc2n[nH]c(N)n2)cc1	x	x	n	n	x
Cc1[nH]n2c(=O)cc(C(C)C)nc2c1-c1ccccc1	n	14.3	n	n	n
Cc1cc2cc(CN(Cc3ccco3)C(=O)NCc3ccccc3)c(=O)[nH]c2cc1C	n	n	n	n	n
C1CCN(c2nc(N3CCCC3)nc(N3CCNCC3)n2)C1	n	6.0	n	n	n
CCCCCCCCCCCCCCCC[n+]1cccc(C(=O)N(CC)CC)c1	x	x	1.5	1.5	x
CC(C)CC(NC(=O)C(NC(=O)C(Cc1ccc(OCc2ccccc2)cc1)NC(=O)OC(C)(C)C)C(C)C)C(N)=O (stereo not drawn)	x	x	n	5.5	x
CN1CCN(C2=C(Cl)C(=O)C(c3cnc(N4CCCCC4)s3)=C(Cl)C2=O)CC1	5.8	1.6	1.6	1.7	n
N=c1sc2ccccc2n1-c1ccccc1	n	31	n	n	n
SMILES	Fibroblast inh	H69AR growth 86K	PTEN del growth	HCT116 bCat-KO	HUVEC inhibit
O=C(/C=C/c1cccc2ccccc12)c1ccncc1	x	x	0.9	1.0	x
CN(C1=C(NC(=O)c2ccccc2)C(=O)c2ccccc2C1=O)C1CCS(=O)(=O)C1 (stereo not drawn)	x	x	n	2.7	x
COc1ccc(C(=O)Nc2ccc(-c3ccc(C)o3)cc2)cc1S(=O)(=O)N1CCOCC1	n	22	n	5.7	n
CN(c1ccccc1)S(=O)(=O)c1cccc(C(=O)OCC(=O)NCc2ccc3c(c2)OCO3)c1	x	x	n	n	x
CCc1ccc2c(c1)C1(NN=C(c3ccc(C)cc3)S1)C(=O)N2 (stereo not drawn)	47	2.3	1.7	1.4	9.8
COCCCNc1ncnc2c1cnn2-c1ccc(C)cc1C	x	x	n	n	x
O=C(Nc1ccccc1Br)C1CCN(C(=O)Cc2ccccc2)CC1	x	x	n	n	x
Cc1ccc(Cn2nc(C)c(NC(=O)CSc3nc4c(c(C(F)(F)F)n3)CCc3ccccc3-4)c2C)cc1	x	x	n	n	x
COc1ccc(Cl)cc1NC(=O)CN1C(=O)CCS(=O)(=O)c2ccccc21	n	28.9	n	n	n
COC(=O)c1ccc2c(=O)n(CCCCCC(=O)NCc3ccc4c(c3)OCO4)c(=O)[nH]c2c1	n	n	n	n	n
COC(=O)c1cnn(-c2nc(OC)cc(OC)n2)c1C	x	x	n	n	x
COC(=O)C1=C(C(=O)OC)C2(OC1c1ccccc1C)C(=O)c1ccccc1C2=O (stereo not drawn)	n	n	n	n	n
S=C(Nc1ccc(Br)cc1)NC1CCCCC1	x	x	n	n	x
CCN1CCN(c2cc(C)c3cc(NC(=O)Cc4ccccc4OC)ccc3n2)CC1	x	x	n	n	x
COc1ccc(C(=O)N/N=C/c2cccc3cccnc23)cc1	x	x	n	4.9	x
c1ccc(CSc2ncnc3c2cnn3-c2ccccc2)cc1	x	x	n	n	x
Cc1cc(C)c(NC(=O)CSc2nc3ccc(NC(=O)CSc4nnnn4Cc4ccccc4)cc3s2)c(C)c1	n	14.1	x	x	n
CCOC(=O)N1CCN(C(=O)c2ccc(C)c(S(=O)(=O)Nc3cccc(C)c3C)c2)CC1	n	40	n	n	n
COc1ccc(N2CCN(c3ncnc4c3[nH]c3ccccc34)CC2)cc1	n	n	n	n	n
Cc1cc(C)n2nc(SCC(=O)Nc3c(C)nn(-c4ccccc4)c3C)nc2n1	n	n	n	n	n
CCCN1C(=O)SC(CC(=O)Nc2ccccc2C)C1=O (stereo not drawn)	n	29.7	n	n	n
O=C(/C=C1\NCC2c3ccccc3CCN2C1=O)c1ccccc1 (stereo not drawn)	x	x	n	n	x
Cc1ccc(C(=O)N2CCN(c3ncnc4c3cnn4-c3ccccc3)CC2)cc1	n	21	x	x	n
CCOCCCn1c(=N)c(C(=O)NCc2ccc3c(c2)OCO3)cc2c(=O)n3cccc(C)c3nc21	n	n	n	2.8	n
O=c1c2c(nc3c(-c4ccccc4)c[nH]n13)CCCC2	n	n	n	n	n
SMILES	Fibroblast inh	H69AR growth 86K	PTEN del growth	HCT116 bCat-KO	HUVEC inhibit
COc1ccc(C(C(=O)OC(C)CN(C)C)c2ccccc2)cc1 (stereo not drawn)	x	x	n	n	x
Oc1ccc(/C=N/Nc2ncc(Br)cn2)c(O)c1	x	x	n	6.0	x
C[N+](C)(C)c1ccc(/C=N/Nc2nc(Cl)c(C#N)c(Cl)c2Cl)cc1	x	x	n	n	x
Nc1nc(CN2CCC(Cc3ccccc3)CC2)nc(Nc2ccccc2)n1	n	30	n	n	n
COC(=O)c1sccc1NC(=S)N1CCN(c2ccccc2F)CC1	x	x	n	n	x
COc1cccc(N=Nc2c(N)[nH]n3c(=O)cc(-c4ccccc4)nc23)c1	x	x	n	3.1	x
CCOc1ccc2nc(N3CCC(C(=O)N4CCN(c5ncccn5)CC4)CC3)sc2c1	n	38	x	x	n
COc1cc(/C=N/n2nnnc2Nc2ccccc2)cc(OC)c1OC	x	x	n	n	x
CCCC(=O)Nc1ccc2c(c1)nc(CN1CCCC1)n2C	n	n	n	n	n
